Measurements as given in the RNAGym collection of RNA variant scans (doi:10.1126/science.aae0568).
Variants at the floor of the assay were thinned out.

B1: tRNA (parent)
chain: GUUCCGUUGGCGUAAUGGUAACGCGUCUCCCUCCUAAGGAGAAGACUGCGGGUUCGAGUCCCGUACGGAACG

Variants of: B1
Assay: yeast fitness relative to wild type (ratio to wild type); higher = fitter; tRNA-Arg(CCU), competitive growth, 37 C, YPD
In short: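 Changes in genotype frequencies gave Darwinian fitness relative to wild type. Frequencies were read by 100-nucleotide paired-end sequencing of gene amplicons before and after pooled Saccharomyces cerevisiae strains, carrying tRNA-Arg(CCU) gene variants at the native locus, were competed in YPD at 37°C for 24 hours in six replicates. A genotype was kept only with ≥ 100 starting reads, and estimates < 0.5 were set to 0.5.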

Variant	yeast fitness
GUUCCGUUGCCGUAAUGGUAACGCGUCUCCCUACUAAGGAGAAGACUGCGGGUUCCAGUCCCGUACGGAACG	0.577
GUUCCGUUGCCGUAAUGGUAACGCGUCUCCCUGCUAAGGAGAGGAGUGCGGGUUCGAGUCCGGUACGGAACG	0.562
GUUCCGUUGCCGUAAUGGUAACGCGUCUCCCUCAUAAGGGGAAGACUGCGGGUUCGAGUCCCGUACGCAACG	≤ 0.5
GUUCCGUUGCCGUAAUGGUAACGCGUCUCCCUCAUAAGGAGAAGACUGCGGGUUCGUGUCCCGUACGGAACG	0.577
GUUCCGUUGCCGUAAUGGUAACGCGUCUCCCUCAUAAGGAGAAGACUGCGGGUUCGUGUCCCGUACCGAACG	0.64
GUUCCGUUGCCGUAAUGGUAACGCGUCUCCCUCGUAAGGAGAAGACUGCGGGUUCGAGUCCCGUACGGAACG	0.501
GUUCCGUUGCCGUAAUGGUAACGCGUCUCCCUCGUAAGGAGAAGACUGCGGGUUCCAGUCCCGUACGGAACG	0.52
GUUCCGUUGCCGUAAUGGUAACGCGUCUCCCUCGUAAGGAGAAGACUGCGGGUUCGAGUCCCGUACAGAACG	≤ 0.5
GUUCCGUUGCCGUAAUGGUAACGCGUCUCCCUCGUAAGGAGAAGACUGCGGGUUCGAGUCCCGUACUGAACG	0.584
GUUCCGUUGCCGUAAUGGUAACGCGUCUCCCUCUUAAGGAGAAGACUGCGGGUUCGAGUCCCGUACGGAACG	0.565
GUUCCGUUGCCGUAAUGGUAACGCGUCUCCCUCUUAAGGAGAAGACUGCGGGUUCGAGUCCCGUGCGGAACG	≤ 0.5
GUUCCGUUGCCGUAAUGGUAACGCGUCUCCCUCUUAAGGAGAAGACUGCGGGUUCGAGUACCGUACAGAACG	≤ 0.5
GUUCCGUUGCCGUAAUGGUAACGCGUCUCCCUCUUAAGUCGAAGACUGCGGGUUCGAGUCCCGUACGGAACG	≤ 0.5
GUUCCGUUGCCGUAAUGGUAACGCGUCUCCCUCCUAAGGAGAAGAAUGCGGGUUCGAGUCCCGUACGGAACG	0.626
GUUCCGUUGCCGUAAUGGUAACGCGUCUCCCUCCUAAGGAGAAGAAUGCGGGUUUGAGUCCCGUACGGAACG	0.603
GUUCCGUUGCCGUAAUGGUAACGCGUCUCCCUCCUAAGGAGAAGAAUGCGGGUUCGAGUCCCGUACGCAACG	0.57
GUUCCGUUGCCGUAAUGGUAACGCGUCUCCCUCCUAAGGAGAAGAUUGCGGGUUCGAGUCCCGUACGGAACG	0.611
GUUCCGUUGCCGUAAUGGUAACGCGUCUCCCUCCUAAGGAGAAGAUUGCGGGUUCGAGUCCCGUCCGGAACG	0.621
GUUCCGUUGCCGUAAUGGUAACGCGUCUCCCUCCUAAGGAGAAGAUUGCGGGUUCGAGUCCCGUAUGGAACG	0.561

Variant	yeast fitness
GUUCCGUUGCCGUAAUGGUAACGCGUCUCCCUCCUAAGGAGAAGACUGAGGGUUCGAGUCCCGUACGGAACG	≤ 0.5
GUUCCGUUGCCGUAAUGGUAACGCGUCUCCCUCCUAAGGAGAAGACUGAGGGUUAGAGUCCUGUAUGGAACG	≤ 0.5
GUUCCGUUGCCGUAAUGGUAACGCGUCUCCCUCCUAAGGAGAAGACUGGGGGUUCGAGUCCCGUACGGAACG	0.619
GUUCCGUUGCCGUAAUGGUAACGCGUCUCCCUCCUAAGGAGAAGACUGUGGGUUCGAGUCCCGUACGGAACG	0.613
GUUCCGUUGCCGUAAUGGUAACGCGUCUCCCUCCUAAGGAGAAGACUGUGGGUUCGAGUCCCGUAGGGAACG	≤ 0.5
GUUCCGUUGCCGUAAUGGUAACGCGUCUCCCUCCUAAGGAGAAGACUGCGGGUUGGAGUCCCGUACGGACCG	≤ 0.5
GUUCCGUUGCCGUAAUGGUAACGCGUCUCCCUCCUAAGGAGAAGACUGCGGGUUUAAGUCCCGUACGGAACG	≤ 0.5
GUUCCGUUGCCGUAAUGGUAACGCGUCUCCCUCCUAAGGAGAAGACUGCGGGUUUCAGUCCCGUACGGAACG	≤ 0.5
GUUCCGUUGCCGUAAUGGUAACGCGUCUCCCUCCUAAGGAGAAGACUGCGGGUUCGAGUUCUGUACGGACCG	≤ 0.5
GUUCCGUUGCCGUAAUGGUAACGCGUCUCCCUCCUAAGGAGAAGACUGCGGGUUCGAGUUCCCUACGGAACG	≤ 0.5
GUUCCGUUGCCGUAAUGGUAACGCGUCUCCCUCCUAAGGAGAAGACUGCGGGUUCGAGUCACGUACGGGACG	≤ 0.5
GUUCCGUUGCCGUAAUGGUAACGCGUCUCCCUCCUAAGGAGAAGACUGCGGGUUCGAGUCCAGUACGGAACG	0.515
GUUCCGUUGCCGUAAUGGUAACGCGUCUCCCUCCUAAGGAGAAGACUGCGGGUUCGAGUCCUGAACGGAACG	≤ 0.5
GUUCCGUUGCCGUAAUGGUAACGCGUCUCCCUCCUAAGGAGAAGACUGCGGGUUCGAGUCCCGUAGGGAACG	0.515
GUUCCGUUGCCAUAGUGGUAACGCGUCUCCCUCCUAAGGAGAAGACUGCGGGUUCGAGUCCCAUACGGAACG	0.643
GUUCCGUUGCCCUAAUGGUAACGCGUCUCCCUCCUAAGAAGAAGACUGCGGGUUCGAGUCCCGUACGGAACG	≤ 0.5
GUUCCGUUGCCCUAAUGGUAACGCGUCUCCCUCCUAAGAAGAAGACUGCGGGUUCGAGUCUCGUACGGCACG	0.528
GUUCCGUUGCCGUAAUAGUAACGCGUCUCCCUCCUAAGGAGUAGACUGCGGGUUCGAGUCCCGUACGGAACG	≤ 0.5
GUUCCGUUGCCGUAAUAGUAACGCGUCGCCCUCCUAAGAAGAAGACUGAGGGUUCGAGUCCCGUACGGAACG	≤ 0.5
